Measured values pooled from the literature.
Compare with care: the assays were run in different laboratories.
Target: Protein-tyrosine kinase 2-beta (PTK2B, Homo sapiens, UniProt Q14289)

CN(C)c1ncc(F)c(-c2cnn3ncccc23)n1
remaining binding (binding; 1 µM): 100%

COc1cnc(Nc2cccc(S(N)(=O)=O)c2)nc1N1CCN(c2ccccc2)C(=O)C1
remaining binding (binding, competition with immobilised ligand; 1 µM): 100%

O=C(c1ccc(Nc2ncc(Cl)c(-c3cc4ccccc4s3)n2)cc1)N1CCC(N2CCCC2)CC1
remaining binding (binding, competition with immobilised ligand; 1 µM): 40%

CN(CCCC(F)(F)F)c1nccc(-c2cnn3ncccc23)n1
remaining binding (binding; 1 µM): 100%

FC(F)(F)Oc1cccc(-c2cnc3ccc(-c4ccncc4)nn23)c1
remaining binding (cell-free assay, competition with immobilised ligand; 5 µM): 76%

Cc1c[nH]c2nccc(Oc3c(F)cc(Nc4cc(Cl)nc(N)n4)cc3F)c12
remaining binding (cell-free assay, competition with immobilised ligand; 0.1 µM): 90%

CCN1CCN(Cc2ccc(C(=O)Nc3ccc(C)c(Oc4ccc5c(c4)CC(=O)N5)c3)cc2C(F)(F)F)CC1
remaining binding (binding, competition with immobilised ligand; 1 µM): 49%

CN(C)c1nccc(-c2cnn3ncccc23)n1
remaining binding (binding; 1 µM): 87%

CC(=O)c1c(NS(C)(=O)=O)c2cc(-c3ccc(Cl)cc3)c(-c3ccc(Cl)cc3Cl)nc2n(C)c1=O
remaining binding (cell-free assay, competition with immobilised ligand; 1 µM): 100%

CN(c1nccc(-c2cnn3ncccc23)n1)C1CC1
remaining binding (binding; 1 µM): 100%

c1cncc(-c2cccc(Nc3nccc(NC4CCCCC4)n3)c2)c1
remaining binding (binding, competition with immobilised ligand; 10 µM): 63%

C[C@H](c1cccc(C#N)c1)n1cc(Cl)cc(C(N)=O)c1=N
remaining binding (cell-free assay, competition with immobilised ligand; 1 µM): 100%

COc1ccnn2ncc(-c3ccnc(N(C)C)n3)c12
remaining binding (binding; 1 µM): 100%

COc1cnc(Nc2cccc(S(N)(=O)=O)c2)nc1N1CCN(c2ccccc2)CC1
remaining binding (binding, competition with immobilised ligand; 1 µM): 89%

Cc1cnc(Nc2ccc(C(=O)N3CCC(N4CCCC4)CC3)cc2)nc1-c1cc2ccccc2s1
remaining binding (binding, competition with immobilised ligand; 1 µM): 28%

CS(=O)(=O)c1cc(C2(NC(=O)c3cncc4c3cnn4-c3ccc(F)cc3)CC2)ccn1
remaining binding (cell-free assay, competition with immobilised ligand; 1 µM): 100%

O=C(NCC1CCOCC1)c1n[nH]cc1NC(=O)c1c(F)cccc1F
remaining binding (binding, competition with immobilised ligand; 1 µM): 100%

Nc1cnc(N2CCc3cc(S(=O)(=O)Nc4c(F)cc(Cl)cc4F)cc(N4CCCC4=O)c32)nc1
remaining binding (cell-free assay, competition with immobilised ligand; 1 µM): 100%

O=C(c1ccc(Nc2ncc(Cl)c(-c3ccc(Cl)s3)n2)cc1)N1CCC(N2CCCC2)CC1
remaining binding (binding, competition with immobilised ligand; 1 µM): 49%

N[C@H]1CCN(c2nccc(-c3cnn4ncccc34)n2)C1
remaining binding (binding; 1 µM): 100%

CC(C)CC(=O)N1CCc2nc(-c3ccc(Br)cc3)nc(N(C)Cc3ccccc3)c2C1
remaining binding (cell-free assay, competition with immobilised ligand; 0.1 µM): 100%
